Columns and labels:
Rattus norvegicus [1] = assay: In vivo evaluation of iv dosage of the Dicationic furans against Pneumocystis carinii in lung tissue of rats at 10 umol/kg/day; type: functional
How it was run: (§1)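 Immunosuppressed rat model of P. carinii pneumonia. Compounds are dosed intravenously. Read-out is cysts per g of lung tissue, compared against pooled saline-treated control rats (n = 125). Other details follow ref 2.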

Rattus norvegicus [2] = assay: In vivo evaluation of iv dosage of the Dicationic furans against Pneumocystis carinii in lung tissue of rats at 2 umol/kg/day; type: functional; how it was run: as §1
[3] = In vivo evaluation of iv dosage of the Dicationic furans against Pneumocystis carinii in rats measured 10 umol/kg/day; type: ADME, organism-based; settings: rat
How it was run: (§2)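 Intravenous dosing of test dications in immunosuppressed rats infected with P. carinii, following a previously described protocol. Infection is scored by lung cyst burden relative to pooled saline-control animals.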

[4] = In vivo evaluation of iv dosage of the Dicationic furans against Pneumocystis carinii in rats measured 2 umol/kg/day; type: ADME, organism-based; settings: rat; how it was run: as §2
Rattus norvegicus [5] = assay: In vivo evaluation of iv dosage of the Dicationic furans against Pneumocystis carinii in lung tissue of rats at 3.8 umol/kg/day; type: functional; how it was run: as §1
Rattus norvegicus [6] = assay: In vivo evaluation of iv dosage of the furan dications against Pneumocystis carinii in lung tissue of rats at 7.1 umol/kg/day; type: functional; how it was run: as §1
Rattus norvegicus [7] = assay: In vivo evaluation of iv dosage of the Dicationic furans against Pneumocystis carinii in lung tissue of rats at 2.5 umol/kg/day; type: functional; how it was run: as §1
Rattus norvegicus [8] = assay: In vivo evaluation of iv dosage of the Dicationic furans against Pneumocystis carinii in lung tissue of rats at 0.2 umol/kg/day; type: functional; how it was run: as §1
Rattus norvegicus [9] = assay: In vivo evaluation of iv dosage of the Dicationic furans against Pneumocystis carinii in lung tissue of rats at 1.1 umol/kg/day; type: functional; how it was run: as §1
Rattus norvegicus [10] = assay: In vivo evaluation of iv dosage of the Dicationic furans against Pneumocystis carinii in lung tissue of rats at 10.8 umol/kg/day; type: functional; how it was run: as §1
Rattus norvegicus [11] = assay: In vivo evaluation of iv dosage of the Dicationic furans against Pneumocystis carinii in lung tissue of rats at 2.2 umol/kg/day; type: functional; how it was run: as §1
[12] = In vivo evaluation of iv dosage of the Dicationic furans against Pneumocystis carinii in rats measured 0.2 umol/kg/day; type: ADME, organism-based; settings: rat; how it was run: as §2
[13] = In vivo evaluation of iv dosage of the Dicationic furans against Pneumocystis carinii in rats measured 1.1 umol/kg/day; type: ADME, organism-based; settings: rat; how it was run: as §2
[14] = In vivo evaluation of iv dosage of the Dicationic furans against Pneumocystis carinii in rats measured 10.8 umol/kg/day; type: ADME, organism-based; settings: rat; how it was run: as §2
[15] = In vivo evaluation of iv dosage of the Dicationic furans against Pneumocystis carinii in rats measured 2.2 umol/kg/day; type: ADME, organism-based; settings: rat; how it was run: as §2
Rattus norvegicus [16] = assay: In vivo evaluation of iv dosage of the Dicationic furans against Pneumocystis carinii in lung tissue of rats at 0.9 umol/kg/day; type: functional; how it was run: as §1
Rattus norvegicus [17] = assay: In vivo evaluation of iv dosage of the Dicationic furans against Pneumocystis carinii in lung tissue of rats at 1.9 umol/kg/day; type: functional; how it was run: as §1
Rattus norvegicus [18] = assay: In vivo evaluation of iv dosage of the Dicationic furans against Pneumocystis carinii in lung tissue of rats at 9.4 umol/kg/day; type: functional; how it was run: as §1
[19] = In vivo evaluation of iv dosage of the Dicationic furans against Pneumocystis carinii in rats measured 0.9 umol/kg/day; type: ADME, organism-based; settings: rat; how it was run: as §2
[20] = In vivo evaluation of iv dosage of the Dicationic furans against Pneumocystis carinii in rats measured 1.9 umol/kg/day; type: ADME, organism-based; settings: rat; how it was run: as §2
Rattus norvegicus [21] = assay: In vivo evaluation of iv dosage of the Dicationic furans against Pneumocystis carinii in lung tissue of rats at 5 umol/kg/day; type: functional; how it was run: as §1
[22] = In vivo evaluation of iv dosage of the Dicationic furans against Pneumocystis carinii in rats measured 5 umol/kg/day; type: ADME, organism-based; settings: rat; how it was run: as §2
Rattus norvegicus [23] = assay: In vivo evaluation of iv dosage of the Dicationic furans against Pneumocystis carinii in lung tissue of rats at 0.03 umol/kg/day; type: functional
How it was run: (§3)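 Immunosuppressed rat model of P. carinii pneumonia, with test compounds dosed intravenously per an earlier protocol. Read-out is cyst count per g of lung tissue, compared against pooled saline-treated controls.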

Rattus norvegicus [24] = assay: In vivo evaluation of iv dosage of the Dicationic furans against Pneumocystis carinii in lung tissue of rats at 0.3 umol/kg/day; type: functional; how it was run: as §3
Rattus norvegicus [25] = assay: In vivo evaluation of iv dosage of the Dicationic furans against Pneumocystis carinii in lung tissue of rats at 13.3 umol/kg/day; type: functional; how it was run: as §3
Rattus norvegicus [26] = assay: In vivo evaluation of iv dosage of the Dicationic furans against Pneumocystis carinii in lung tissue of rats at 2.7 umol/kg/day; type: functional; how it was run: as §3
[27] = In vivo evaluation of iv dosage of the Dicationic furans against Pneumocystis carinii in rats measured 0.03 umol/kg/day; type: ADME, organism-based; settings: rat; how it was run: as §2
[28] = In vivo evaluation of iv dosage of the Dicationic furans against Pneumocystis carinii in rats measured 0.3 umol/kg/day; type: ADME, organism-based; settings: rat; how it was run: as §2
[29] = In vivo evaluation of iv dosage of the Dicationic furans against Pneumocystis carinii in rats measured 13.3 umol/kg/day; type: ADME, organism-based; settings: rat; how it was run: as §2
[30] = In vivo evaluation of iv dosage of the Dicationic furans against Pneumocystis carinii in rats measured 2.7 umol/kg/day; type: ADME, organism-based; settings: rat; how it was run: as §2
Rattus norvegicus [31] = assay: In vivo evaluation of iv dosage of the furan dications against Pneumocystis carinii in lung tissue of rats at 22 umol/kg/day; type: functional; how it was run: as §1

## CC(C)/N=C(\N)c1ccc2[nH]c(-c3ccc(-c4nc5cc(/C(N)=N/C(C)C)ccc5[nH]4)o3)nc2c1.Cl
Rattus norvegicus [1]
  Control: 0.11%
Rattus norvegicus [2]
  Control: 31.77
[3]
  Toxicity: 0
[4]
  Toxicity: 0

## Cl.N=C(NC1CCCC1)c1ccc2[nH]c(-c3ccc(-c4nc5cc(C(=N)NC6CCCC6)ccc5[nH]4)o3)nc2c1
Rattus norvegicus [5]
  Control: 53.81%

## Cl.N=C(N)c1ccc2[nH]c(-c3ccc(-c4nc5cc(C(=N)N)ccc5[nH]4)o3)nc2c1
Rattus norvegicus [1]
  Control: 1.8%

## Cl.N=C(N)c1ccc2[nH]c(-c3ccc(-c4ccc(-c5ccc(-c6nc7cc(C(=N)N)ccc7[nH]6)cc5)o4)cc3)nc2c1
Rattus norvegicus [6]
  Control: 180%

## N=C(NC1CCCC1)c1ccc(-c2ccc(-c3nc4cc(C(=N)NC5CCCC5)ccc4[nH]3)o2)cc1
Rattus norvegicus [7]
  Control: 0.82%

## CC(C)/N=C(\N)c1ccc(-c2ccc(-c3nc4cc(/C(N)=N\C(C)C)ccc4[nH]3)o2)cc1
Rattus norvegicus [1]
  Control: 0.13%

## CC(C)NC(=N)c1ccc(-c2ccc(-c3ccc(C(=N)NC(C)C)cc3)o2)cc1
Rattus norvegicus [8]
  Control: 201.74%
Rattus norvegicus [9]
  Control: 14%
Rattus norvegicus [10]
  Control: 0.24%
Rattus norvegicus [11]
  Control: 10.04%
[12]
  Toxicity: 0
[13]
  Toxicity: 0
[14]
  Toxicity: 0
[15]
  Toxicity: 0

## N=C(NC1CCCC1)c1ccc(-c2ccc(-c3ccc(C(=N)NC4CCCC4)cc3)o2)cc1
Rattus norvegicus [8]
  Control: 111.65%
Rattus norvegicus [16]
  Control: 0.13%
Rattus norvegicus [17]
  Control: 0.09%
Rattus norvegicus [18]
  Control: 0.04%
[12]
  Toxicity: 0
[19]
  Toxicity: 0
[20]
  Toxicity: 0

## N=C(N)c1ccc(-c2ccc(-c3nc4cc(C(=N)N)ccc4[nH]3)o2)cc1
Rattus norvegicus [21]
  Control: 50.98%
[22]
  Toxicity: 0

## N=C(N)c1ccc(-c2ccc(-c3ccc(C(=N)N)cc3)o2)cc1 [FURAMIDINE]
Rattus norvegicus [23]
  Control: 26.23%
Rattus norvegicus [24]
  Control: 6.42%
Rattus norvegicus [25]
  Control: 0.73%
Rattus norvegicus [26]
  Control: 6.74%
[27]
  Toxicity: 0
[28]
  Toxicity: 0
[29]
  Toxicity: 0
[30]
  Toxicity: 0

## N=C(N)c1ccc(OCCCCCOc2ccc(C(=N)N)cc2)cc1 [PENTAMIDINE]
Rattus norvegicus [31]
  Control: 1.82%

From ChEMBL document CHEMBL1131123, “Extended aromatic furan amidino derivatives as anti-Pneumocystis carinii agents” (J Med Chem, 1998)
